For data set [1], the target named is T1, Prothrombin (Homo sapiens, UniProt P00734). As to the kind of experiment: Inhibitory activity against thrombin.
Data set [2] is described as follows: Oral bioavailability. It counts as ADME, organism-based. The conditions noted are these: eutheria, in vivo. An outline of the steps:
(§1)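 Rats (275-325 g) with jugular cannula placed under methohexital one day earlier; dogs dosed by both routes with at least 2 weeks wash-out. IV and oral gavage in separate rats. At least six blood samples in EDTA. Plasma anti-IIa activity measured with S-2238 against a compound-spiked plasma calibration. %F = PO AUC divided by dose-normalized mean IV AUC ×100, AUC by trapezium rule.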

Data set [3] is described as follows: Half life was reported. The data set is classed as ADME.
Data set [4] in a line: Bioavailability in rat. It counts as ADME, organism-based. Particulars: in vivo. A digest of the protocol:
as §1

Data set [5] is described as follows: Half life value in rat was determined. It counts as ADME, organism-based. Particulars: in vivo. An outline of the steps: (§2)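 Elimination half-life after IV dosing of cannulated rats (275-325 g) or dogs, at least six EDTA plasma samples. Plasma samples diluted in Tris-NaCl pH 7.4, incubated 2 min with 0.5 U/mL human thrombin, then S-2238 added. ΔOD405 taken between 2 and 22 min and read against a calibration of compound spiked in pooled plasma. Fitted by iterative Simplex procedure.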

The nature of data set [6]: Bioavailability in rat (Wistar). The data set is classed as ADME, organism-based. Particulars: in vivo. An outline of the steps: as §1
Data set [7] is described as follows: Bioavailability in dog. It counts as ADME, organism-based, Canis lupus familiaris. Particulars: in vivo. An outline of the steps: as §1
Data set [8] in a line: Half life value in wistar rats. The data set is classed as ADME, organism-based. Particulars: rat, in vivo. A digest of the protocol:
as §2

Data set [9] addresses T1, Prothrombin. As to the kind of experiment: Antithrombotic potency in the Aortic flow model in rats was reported. The data set is classed as functional. Particulars: Rattus norvegicus; target entry is the homologue from another species. A digest of the protocol: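 Rats (350-500 g body wt) were weighed. A silk thread (size 4/0, uncoated), knotted twice and protruding 3 mm from a catheter, was introduced via the left common carotid artery and positioned in the aorta. The carotid was clamped and the iliac clamp released. After 10 min of blood circulation, the thread was removed and rinsed, and thrombus weight and length were measured.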

Data set [10] in a line: Half life value determined in dog. It counts as ADME, Canis lupus familiaris. The conditions noted are these: in vivo. An outline of the steps:
as §2

Data set [11] in a line: Bioavailability in dog determined. The conditions noted are these: in vivo. The data set is classed as ADME, organism-based, Canis lupus familiaris. An outline of the steps: as §1
The nature of data set [12]: Clearance was reported. The data set is classed as ADME, organism-based. Particulars: in vivo.
Data set [13] can be described thus: Bioavailability determined in rat. The data set is classed as ADME, organism-based. The conditions noted are these: in vivo. A digest of the protocol:
as §1

A short description of data set [14]: Half life value in dog was determined. It counts as ADME, organism-based, Canis lupus familiaris. The conditions noted are these: in vivo. A digest of the protocol: as §2

For the molecule `NCCCC[C@H](NC(=O)[C@@H]1CCCN1C(=O)[C@H](N)CC1CCCCC1)C(=O)C(=O)O`, at Prothrombin [1], the Ki (usually a measure of affinity in units of concentration, obtained from inhibition or displacement) came out at 0.14 nM. For the same molecule, the bioavailability (usually the share of a dose that reaches the circulation, judged against a reference dose that is usually intravenous) in data set [2] came out at 9%. In addition, the half-life (usually how long it takes for the measured level to halve) in data set [3] amounted to 9 min.

Regarding `NCCCC[C@H](NC(=O)[C@@H]1CCCN1C(=O)[C@@H](CC1CCCCC1)NCC(=O)O)C(=O)C(=O)NCCc1ccccc1`, the bioavailability in data set [4] turned out to be 23%. The molecule further came in with a half-life in [5] of 17 min. In addition, the affinity on Prothrombin [1], expressed as Ki, was 0.84 nM.

`CC1CNc2c(cccc2S(=O)(=O)N[C@@H](CCCNC(=N)N)C(=O)N2CC[C@@H](C)C[C@@H]2C(=O)O)C1` (stereo partly drawn) [ARGATROBAN] came in with a bioavailability in data set [2] of 27%.

Take `CCS(=O)(=O)N[C@H](CC1CCCCC1)C(=O)N1CCC[C@H]1C(=O)N[C@@H](CCCCN)C(=O)c1nccs1`: the Ki at Prothrombin [1] amounted to 2 nM.

`NCCCC[C@H](NC(=O)[C@@H]1CCCN1C(=O)[C@@H](CC1CCCCC1)NCC(=O)O)C(=O)c1ncco1`: affinity at Prothrombin [1] was put at a Ki of 0.42 nM. In [2], this molecule showed a bioavailability of 28%. This molecule also returned a half-life in [3] of less than 5 min.

Take `NCCCC[C@H](NC(=O)[C@@H]1CCCN1C(=O)[C@H](N)Cc1ccccc1)C(=O)c1nccs1`: the Ki at Prothrombin [1] stood at 146 nM.

`NCCCC[C@H](NC(=O)[C@@H]1CC2CCCCC2N1C(=O)[C@@H](CC1CCCCC1)NCC(=O)O)C(=O)C(=O)O` (stereo partly drawn): in [4], the bioavailability is 25%. The molecule further returned a half-life in data set [5] of 8 min. Also, the Ki at Prothrombin [1] amounted to 0.82 nM.

As to `NCCCC[C@H](NC(=O)[C@@H]1C=CCN1C(=O)[C@@H](CC1CCCCC1)NCC(=O)O)C(=O)C(=O)O`, the bioavailability in data set [6] is 37%; in data set [7], 68%. Besides, the figures for the half-life in [6] and in data set [8] were 32 min and 22 min, respectively. Also, the Ki on Prothrombin [1] is 0.33 nM.

Molecule `NCCCC[C@H](NC(=O)CN(C1CC1)C1Cc2ccccc2C1)C(=O)c1nccs1` came in with a Ki at Prothrombin [1] greater than 1000 nM.

In turn, `NC(N)=NCCC[C@H](NC(=O)[C@@H]1CCCN1C(=O)[C@@H](N)Cc1ccccc1)C(=O)c1nccs1` had a Ki at Prothrombin [1] of 0.3 nM. Moreover, in data set [2], the bioavailability was less than 5%. Also, the half-life in [3] was 5 min.

On Prothrombin [1], `O=C(c1nccs1)[C@H](CCCCO)NC(=O)[C@@H]1CCCN1C(=O)CC(c1ccccc1)c1ccccc1` came in with an inhibition constant Ki greater than 1000 nM.

On to `NCCCC[C@H](NC(=O)[C@@H]1CCCN1C(=O)[C@H](N)Cc1ccccc1)C(=O)C(=O)O`, for which affinity at Prothrombin [1] was put at a Ki of 1.4 nM.

`CC1(C)CCN(C(=O)[C@@H](CC2CCCCC2)NCC(=O)O)[C@@H]1C(=O)N[C@@H](CCCCN)C(=O)C(=O)O` gave a Ki on Prothrombin [1] of 376 nM.

On Prothrombin [1], `COc1ccc2ccc(S(=O)(=O)N[C@@H](CCCCN)C(=O)N3CCC(C)CC3)cc2c1` yielded a Ki greater than 1000 nM.

For `NC(N)=NCCC[C@@H]1NC(=O)[C@@H]2CCCN2C(=O)[C@@H](NC=O)CNC(=O)/C=C/[C@H](Cc2ccc(O)cc2)NC(=O)[C@@H](Cc2ccccc2)NC(=O)C1=O` [CYCLOTHEONAMIDE A], the affinity on Prothrombin [1] corresponds to a Ki of 1 nM.

The molecule `NCCCC[C@H](NC(=O)[C@@H]1CCCN1C(=O)[C@@H](CC1CCCCC1)NCC(=O)O)C(=O)c1nccs1` returned a Ki on Prothrombin [1] of 2.6 nM. In addition, the ED50 (nM min-1 kg-1) on Prothrombin [9] amounted to 19. The molecule further yielded a bioavailability in [2] of 23%. Further, the half-life in data set [3] was 23 min.

Take `NCCCC[C@H](NC(=O)[C@@H]1CCN1C(=O)[C@@H](CC1CCCCC1)NCC(=O)O)C(=O)C(=O)O`: the bioavailability in data set [6] is 15%; in [7], 1%. The results for the half-life in [8] and in data set [10] were 21 min and 42 min, respectively. The molecule further yielded a Ki on Prothrombin [1] of 0.5 nM.

For `NCCCC[C@H](NC(=O)[C@@H]1CCCN1C(=O)CC(c1ccccc1)c1ccccc1)C(=O)c1nccs1`, on Prothrombin [1], the affinity, expressed as Ki, was 204 nM.

As for `NCCCC[C@H](NC(=O)[C@@H]1CCCN1C(=O)[C@@H](CC1CCCCC1)NCC(=O)O)C(=O)C(=O)O`, the half-life in data set [8] was found to be 19 min; in [10] it was 78 min. Further, the Ki on Prothrombin [1] was 0.29 nM. Further, at Prothrombin [9], the ED50 (nM min-1 kg-1) amounted to 7.5. For the same molecule, the bioavailability in data set [2] amounted to 39%; in data set [11], 24%. Further, the clearance (in general, the rate of elimination divided by the concentration) in data set [12] is 0.417 mL/min.

`NCCCC[C@H](NC(=O)CN(C(=O)[C@@H](CC1CCCCC1)NCC(=O)O)C1CCCC1)C(=O)C(=O)O` returned a bioavailability in data set [4] of 2%. Further, in [5], the half-life worked out at 18 min. Further, the affinity at Prothrombin [1] corresponds to a Ki of 0.21 nM.

`NCCCC[C@H](NC(=O)[C@@H]1CCCCN1C(=O)[C@@H](CC1CCCCC1)NCC(=O)O)C(=O)C(=O)O`: the bioavailability in [13] turned out to be 6%. The same molecule gave a half-life in [8] of 5 min. Also, at Prothrombin [1], the affinity corresponds to a Ki of 0.29 nM.

`NCCCC[C@H](NC(=O)[C@@H]1CCCN1C(=O)[C@H](N)CC1CCCCC1)C(=O)c1nccs1` yielded a bioavailability in data set [6] of less than 5%. Moreover, the half-life in [8] was 17 min. In addition, affinity at Prothrombin [1] was put at a Ki of 3.5 nM.

With `NCCCC[C@H](NC(=O)CN(C(=O)[C@H](N)CC1CCCCC1)C1CC1)C(=O)c1nccs1`, the Ki at Prothrombin [1] amounted to 13 nM.

Take `COc1ccc2ccc(S(=O)(=O)N[C@@H](CCCCN)C(=O)c3nccs3)cc2c1`: the Ki on Prothrombin [1] is greater than 1000 nM.

`CC(C)OC(=O)C(=O)[C@H](CCCCN)NC(=O)[C@@H]1CCCN1C(=O)[C@@H](CC1CCCCC1)NCC(=O)O`: the bioavailability in data set [4] worked out at 32%; in data set [7], 71%. Further, the half-life was found to be 58 min in data set [5] and 108 min in data set [14]. On Prothrombin [1], this molecule showed a Ki of 1.1 nM.

On Prothrombin [1], `NCCCC[C@H](NC(=O)[C@@H]1CCCN1C(=O)[C@H](CC(=O)O)NS(=O)(=O)Cc1ccccc1)C(=O)C(=O)O` had an inhibitory constant (Ki) of 15 nM.
